Results on two compounds are retold here after ChEMBL document CHEMBL1255395, “Laninamivir prodrug CS-8958, a long-acting neuraminidase inhibitor, shows superior anti-influenza virus activity after a single administration” (Antimicrob Agents Chemother, 2010).

Common to all, as to type: functional, organism-based
Experiment [1] has as its system Influenza A virus. As to the kind of experiment: Antimicrobial activity against H274Y mutant oseltamivir-resistant influenza A virus (A/Yokohama/67/2006 (H1N1)) clone 11 infected in BALB/c mouse assessed as reduction in viral titer in lung at 0.080 mg/kg, itn administered 13 hrs post infection measured after 37 hrs post infection. Also noted: dose 0.08 mg/kg. Put shortly: (§1)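 Female BALB/c mice (5–6 weeks) infected intranasally with clone 11, then given a single intranasal dose in saline at 13 hpi. Lungs from 3 mice per time point were homogenized in PBS with 0.4% BSA and centrifuged at 2,200 × g. Supernatants were titrated by MDCK plaque assay (agar overlay with 1 μg/ml trypsin, 2 days, crystal violet). Reported as log10 PFU/lungs, mean ± SD; detection limit 2.4.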

The test system of experiment [2] is Influenza A virus. Nature of the experiment: Antimicrobial activity against H274Y mutant oseltamivir-resistant influenza A virus (A/Yokohama/67/2006 (H1N1)) clone 11 infected in BALB/c mouse assessed as reduction in viral titer in lung at 0.080 mg/kg, itn administered 13 hrs post infection measured after 61 hrs post infection. The arrangement: dose 0.08 mg/kg. An outline of the steps: as §1

Experiment [3] relates to Influenza A virus. As to the kind of experiment: Antimicrobial activity against H274Y mutant oseltamivir-resistant influenza A virus (A/Yokohama/67/2006 (H1N1)) clone 11 infected in BALB/c mouse assessed as reduction in viral titer in lung at 0.080 mg/kg, itn administered 13 hrs post infection measured after 85 hrs post infection. The arrangement: dose 0.08 mg/kg. An outline of the steps: as §1

The test system of experiment [4] is Influenza A virus. Nature of the experiment: Antimicrobial activity against H274Y mutant oseltamivir-resistant influenza A virus (A/Yokohama/67/2006 (H1N1)) clone 11 infected in BALB/c mouse assessed as reduction in viral titer in lung at 1.0 mg/kg, po administered 13 hrs post infection, qd measured after 37 hrs post infection. Also noted: dose 1 mg/kg.
Experiment [5] deals with Influenza A virus. Nature of the experiment: Antimicrobial activity against H274Y mutant oseltamivir-resistant influenza A virus (A/Yokohama/67/2006 (H1N1)) clone 11 infected in BALB/c mouse assessed as reduction in viral titer in lung at 1.0 mg/kg, po administered 13 hrs post infection, qd measured after 61 hrs post infection. Also noted: dose 1 mg/kg.
For experiment [6], the system named is Influenza A virus. Nature of the experiment: Antimicrobial activity against H274Y mutant oseltamivir-resistant influenza A virus (A/Yokohama/67/2006 (H1N1)) clone 11 infected in BALB/c mouse assessed as reduction in viral titer in lung at 1.0 mg/kg, po administered 13 hrs post infection, qd measured after 85 hrs post infection. The arrangement: dose 1 mg/kg.

Experiment [7] deals with Influenza A virus. As to the kind of experiment: Antimicrobial activity against H274Y mutant oseltamivir-resistant influenza A virus (A/Yokohama/67/2006 (H1N1)) clone 11 infected in BALB/c mouse assessed as reduction in viral titer in lung at 10 mg/kg, po administered 13 hrs post infection, qd measured after 37 hrs post infection. The arrangement: dose 10 mg/kg.
The test system of experiment [8] is Influenza A virus. Nature of the experiment: Antimicrobial activity against H274Y mutant oseltamivir-resistant influenza A virus (A/Yokohama/67/2006 (H1N1)) clone 11 infected in BALB/c mouse assessed as reduction in viral titer in lung at 10 mg/kg, po administered 13 hrs post infection, qd measured after 61 hrs post infection. Also noted: dose 10 mg/kg.
Experiment [9] deals with Influenza A virus. As to the kind of experiment: Antimicrobial activity against H274Y mutant oseltamivir-resistant influenza A virus (A/Yokohama/67/2006 (H1N1)) clone 11 infected in BALB/c mouse assessed as reduction in viral titer in lung at 10 mg/kg, po administered 13 hrs post infection, qd measured after 85 hrs post infection. Also noted: dose 10 mg/kg.

The source made the active and inactive calls. No cut-off for these calls is given here.

As to `CCCCCCCC(=O)OC[C@@H](O)[C@@H](OC)[C@@H]1OC(C(=O)O)=C[C@H](NC(=N)N)[C@H]1NC(C)=O` [LANINAMIVIR OCTANOATE], the outcome in the experiment with Influenza A virus [1], in the experiment on Influenza A virus [2] and with Influenza A virus [3] was Active.
Turning to `CCOC(=O)C1=C[C@@H](OC(CC)CC)[C@H](NC(C)=O)[C@@H](N)C1.O=P(O)(O)O` [OSELTAMIVIR PHOSPHATE], the outcome in the experiment with Influenza A virus [4], with Influenza A virus [5], in the experiment with Influenza A virus [6], in the experiment on Influenza A virus [7], in the experiment with Influenza A virus [8] and in the experiment on Influenza A virus [9] was inactive.
